{"source": "ChEMBL document CHEMBL1142744", "about": "(Bioorg Med Chem Lett, 2005)", "key": {"[1]": {"target": "Neuronal acetylcholine receptor; alpha2/beta2 (Rattus norvegicus, UniProt P12389+P12390)", "sequence (P12389 whole entry)": "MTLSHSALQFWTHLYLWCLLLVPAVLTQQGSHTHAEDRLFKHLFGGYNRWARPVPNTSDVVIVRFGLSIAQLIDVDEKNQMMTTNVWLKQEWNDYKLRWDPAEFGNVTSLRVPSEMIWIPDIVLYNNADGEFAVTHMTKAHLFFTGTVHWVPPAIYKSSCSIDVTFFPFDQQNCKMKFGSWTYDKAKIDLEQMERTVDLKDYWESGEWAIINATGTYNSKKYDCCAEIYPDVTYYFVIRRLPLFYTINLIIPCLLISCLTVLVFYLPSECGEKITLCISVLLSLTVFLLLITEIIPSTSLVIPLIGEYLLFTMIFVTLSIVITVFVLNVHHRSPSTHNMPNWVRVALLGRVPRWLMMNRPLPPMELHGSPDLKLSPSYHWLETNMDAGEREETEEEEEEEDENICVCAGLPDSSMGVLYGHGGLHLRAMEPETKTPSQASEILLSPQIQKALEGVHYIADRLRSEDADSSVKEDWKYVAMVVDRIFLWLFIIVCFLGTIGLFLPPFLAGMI", "sequence (P12390 whole entry)": "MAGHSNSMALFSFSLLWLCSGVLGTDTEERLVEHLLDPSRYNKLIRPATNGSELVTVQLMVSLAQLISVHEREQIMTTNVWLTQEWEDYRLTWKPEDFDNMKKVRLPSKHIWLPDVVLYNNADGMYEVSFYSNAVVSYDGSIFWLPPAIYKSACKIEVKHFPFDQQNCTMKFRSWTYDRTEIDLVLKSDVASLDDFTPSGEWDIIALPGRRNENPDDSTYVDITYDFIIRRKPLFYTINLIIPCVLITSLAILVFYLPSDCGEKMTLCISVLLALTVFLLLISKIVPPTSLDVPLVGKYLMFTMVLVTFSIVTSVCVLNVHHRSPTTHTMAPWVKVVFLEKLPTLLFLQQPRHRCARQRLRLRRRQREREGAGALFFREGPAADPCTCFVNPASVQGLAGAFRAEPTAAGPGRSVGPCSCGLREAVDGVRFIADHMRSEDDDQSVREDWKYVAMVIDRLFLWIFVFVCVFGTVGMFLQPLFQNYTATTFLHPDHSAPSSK", "assay": "In vitro binding affinity towards rat Nicotinic acetylcholine receptor alpha2-beta2 using 0.5 nM [3H]epibatidine", "assay_type": "protein-complex assay"}, "[2]": {"target": "Neuronal acetylcholine receptor; alpha2/beta4 (Rattus norvegicus, UniProt P12389+P12392)", "sequence (P12389 whole entry)": "as the sequence (P12389 whole entry) above", "sequence (P12392 whole entry)": "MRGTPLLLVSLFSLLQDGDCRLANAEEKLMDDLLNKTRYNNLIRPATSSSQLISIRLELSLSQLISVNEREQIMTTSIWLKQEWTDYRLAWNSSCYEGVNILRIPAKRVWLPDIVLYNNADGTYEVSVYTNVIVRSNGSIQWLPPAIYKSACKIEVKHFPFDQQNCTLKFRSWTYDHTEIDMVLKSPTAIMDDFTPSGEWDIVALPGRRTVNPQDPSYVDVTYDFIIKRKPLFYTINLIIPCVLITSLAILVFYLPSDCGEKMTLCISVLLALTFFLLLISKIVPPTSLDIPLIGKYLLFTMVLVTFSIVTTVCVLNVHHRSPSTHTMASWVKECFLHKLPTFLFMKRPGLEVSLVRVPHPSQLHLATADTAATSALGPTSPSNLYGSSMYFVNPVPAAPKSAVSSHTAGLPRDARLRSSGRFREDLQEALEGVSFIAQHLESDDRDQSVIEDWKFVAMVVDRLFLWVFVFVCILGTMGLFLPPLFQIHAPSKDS", "assay": "In vitro binding affinity towards rat Nicotinic acetylcholine receptor alpha2-beta4 using 0.5 nM [3H]epibatidine", "assay_type": "protein-complex assay"}, "[3]": {"target": "Neuronal acetylcholine receptor; alpha3/beta2 (Rattus norvegicus, UniProt P04757+P12390)", "sequence (P04757 whole entry)": "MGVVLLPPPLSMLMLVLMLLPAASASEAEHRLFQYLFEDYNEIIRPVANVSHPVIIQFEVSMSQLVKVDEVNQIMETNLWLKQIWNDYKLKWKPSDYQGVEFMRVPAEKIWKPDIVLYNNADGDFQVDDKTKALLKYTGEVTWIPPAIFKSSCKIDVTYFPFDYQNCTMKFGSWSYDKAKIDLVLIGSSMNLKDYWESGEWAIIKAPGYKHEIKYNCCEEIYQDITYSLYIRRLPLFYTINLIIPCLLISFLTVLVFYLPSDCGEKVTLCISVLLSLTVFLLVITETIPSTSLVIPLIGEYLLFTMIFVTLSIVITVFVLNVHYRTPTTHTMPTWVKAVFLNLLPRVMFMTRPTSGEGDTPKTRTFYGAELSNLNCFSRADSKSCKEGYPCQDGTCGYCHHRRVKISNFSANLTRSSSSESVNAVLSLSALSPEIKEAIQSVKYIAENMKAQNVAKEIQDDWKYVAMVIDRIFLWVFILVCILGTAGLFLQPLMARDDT", "sequence (P12390 whole entry)": "as the sequence (P12390 whole entry) above", "assay": "In vitro binding affinity towards rat Nicotinic acetylcholine receptor alpha3-beta2 using 0.5 nM [3H]epibatidine", "assay_type": "protein-complex assay"}, "[4]": {"target": "Neuronal acetylcholine receptor; alpha3/beta4 (Rattus norvegicus, UniProt P04757+P12392)", "sequence (P04757 whole entry)": "as the sequence (P04757 whole entry) above", "sequence (P12392 whole entry)": "as the sequence (P12392 whole entry) above", "assay": "In vitro binding affinity towards rat Nicotinic acetylcholine receptor alpha3-beta4 using 0.5 nM [3H]epibatidine", "assay_type": "protein-complex assay"}, "[5]": {"target": "Neuronal acetylcholine receptor; alpha4/beta2 (Rattus norvegicus, UniProt P09483+P12390)", "sequence (P09483 whole entry)": "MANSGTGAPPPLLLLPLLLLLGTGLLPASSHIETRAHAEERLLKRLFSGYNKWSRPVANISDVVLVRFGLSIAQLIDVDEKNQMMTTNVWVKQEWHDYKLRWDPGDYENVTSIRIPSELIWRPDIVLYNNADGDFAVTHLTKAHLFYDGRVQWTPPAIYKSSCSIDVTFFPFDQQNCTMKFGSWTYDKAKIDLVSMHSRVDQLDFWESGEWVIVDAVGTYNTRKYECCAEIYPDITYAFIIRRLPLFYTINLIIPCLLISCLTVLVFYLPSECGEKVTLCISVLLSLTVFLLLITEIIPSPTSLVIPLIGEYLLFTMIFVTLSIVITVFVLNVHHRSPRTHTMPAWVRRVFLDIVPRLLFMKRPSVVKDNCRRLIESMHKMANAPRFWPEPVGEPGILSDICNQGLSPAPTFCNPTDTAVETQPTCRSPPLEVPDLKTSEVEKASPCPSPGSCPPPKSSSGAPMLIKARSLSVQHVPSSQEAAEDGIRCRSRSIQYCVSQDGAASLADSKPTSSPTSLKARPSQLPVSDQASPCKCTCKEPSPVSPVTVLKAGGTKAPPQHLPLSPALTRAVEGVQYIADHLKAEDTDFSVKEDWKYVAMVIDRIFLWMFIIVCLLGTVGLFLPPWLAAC", "sequence (P12390 whole entry)": "as the sequence (P12390 whole entry) above", "assay": "In vitro binding affinity towards rat Nicotinic acetylcholine receptor alpha4-beta2 using 0.5 nM [3H]epibatidine", "assay_type": "protein-complex assay", "summary_of_the_method": "(§1)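 Stably transfected cell lines, each expressing one rat nAChR subtype (α4β2 or α4β4), were used. Ki was derived from the radioligand Kd for each subtype.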"}, "[6]": {"target": "Neuronal acetylcholine receptor; alpha4/beta4 (Rattus norvegicus, UniProt P09483+P12392)", "sequence (P09483 whole entry)": "as the sequence (P09483 whole entry) above", "sequence (P12392 whole entry)": "as the sequence (P12392 whole entry) above", "assay": "In vitro binding affinity towards rat Nicotinic acetylcholine receptor alpha4-beta4 using 0.5 nM [3H]epibatidine", "assay_type": "protein-complex assay", "summary_of_the_method": "as §1"}, "[7]": {"target": "Neuronal acetylcholine receptor; alpha3/beta4 (Rattus norvegicus) (UniProt P04757+P12392)", "assay": "Agonistic activity as [86Rb+] efflux from KXalpha-3-beta-4R2 cells expressing rat Nicotinic acetylcholine receptor at 100 uM", "assay_type": "functional", "summary_of_the_method": "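KXα3β4R2 cells stably expressing functional rat α3β4 receptors were used. Agonism was read as stimulated 86Rb+ efflux in the presence of compound at 100 µM.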"}}}
{"compound": "Fc1ncc(C2CC3CCC2N3)cc1-c1ccc(Cl)c(Cl)c1", "note": "(stereo unspecified)", "values": [{"measurement": "Ki", "setting": "[1]", "value": 0.245, "unit": "nM"}, {"measurement": "Ki", "setting": "[2]", "value": 6.99, "unit": "nM"}, {"measurement": "Ki", "setting": "[3]", "value": 2.31, "unit": "nM"}, {"measurement": "Ki", "setting": "[4]", "value": 334, "unit": "nM"}, {"measurement": "Ki", "setting": "[5]", "value": 0.28, "unit": "nM"}, {"measurement": "Ki", "setting": "[6]", "value": 7.36, "unit": "nM"}, {"measurement": "Stimulation", "setting": "[7]", "value": 2.7, "unit": "%"}]}
{"compound": "Fc1ccc(-c2cc(C3CC4CCC3N4)cnc2F)cc1", "note": "(stereo unspecified)", "values": [{"measurement": "Ki", "setting": "[1]", "value": 0.079, "unit": "nM"}, {"measurement": "Ki", "setting": "[2]", "value": 6.12, "unit": "nM"}, {"measurement": "Ki", "setting": "[3]", "value": 0.504, "unit": "nM"}, {"measurement": "Ki", "setting": "[4]", "value": 405, "unit": "nM"}, {"measurement": "Ki", "setting": "[5]", "value": 0.078, "unit": "nM"}, {"measurement": "Ki", "setting": "[6]", "value": 6.42, "unit": "nM"}, {"measurement": "Stimulation", "setting": "[7]", "value": 3.6, "unit": "%"}]}
{"compound": "N#Cc1ccc(-c2cc(C3CC4CCC3N4)cnc2F)cc1", "note": "(stereo unspecified)", "values": [{"measurement": "Ki", "setting": "[1]", "value": 0.066, "unit": "nM"}, {"measurement": "Ki", "setting": "[2]", "value": 3.67, "unit": "nM"}, {"measurement": "Ki", "setting": "[3]", "value": 0.351, "unit": "nM"}, {"measurement": "Ki", "setting": "[4]", "value": 289, "unit": "nM"}, {"measurement": "Ki", "setting": "[5]", "value": 0.039, "unit": "nM"}, {"measurement": "Ki", "setting": "[6]", "value": 3.6, "unit": "nM"}, {"measurement": "Stimulation", "setting": "[7]", "value": 36.8, "unit": "%"}]}
{"compound": "Cc1ccc(-c2cc(C3CC4CCC3N4)cnc2Cl)cc1", "note": "(stereo unspecified)", "values": [{"measurement": "Ki", "setting": "[1]", "value": 0.044, "unit": "nM"}, {"measurement": "Ki", "setting": "[2]", "value": 5.26, "unit": "nM"}, {"measurement": "Ki", "setting": "[3]", "value": 0.171, "unit": "nM"}, {"measurement": "Ki", "setting": "[4]", "value": 429, "unit": "nM"}, {"measurement": "Ki", "setting": "[5]", "value": 0.058, "unit": "nM"}, {"measurement": "Ki", "setting": "[6]", "value": 4.75, "unit": "nM"}, {"measurement": "Stimulation", "setting": "[7]", "value": 3.8, "unit": "%"}]}
{"compound": "Cc1ccc(-c2cc(C3CC4CCC3N4)cnc2F)cc1", "note": "(stereo unspecified)", "values": [{"measurement": "Ki", "setting": "[1]", "value": 0.035, "unit": "nM"}, {"measurement": "Ki", "setting": "[2]", "value": 0.541, "unit": "nM"}, {"measurement": "Ki", "setting": "[3]", "value": 0.078, "unit": "nM"}, {"measurement": "Ki", "setting": "[4]", "value": 29, "unit": "nM"}, {"measurement": "Ki", "setting": "[5]", "value": 0.028, "unit": "nM"}, {"measurement": "Ki", "setting": "[6]", "value": 1.22, "unit": "nM"}, {"measurement": "Stimulation", "setting": "[7]", "value": 1, "unit": "%"}]}
{"compound": "Fc1ncc(C2CC3CCC2N3)cc1-c1ccccc1", "note": "(stereo unspecified)", "values": [{"measurement": "Ki", "setting": "[1]", "value": 0.643, "unit": "nM"}, {"measurement": "Ki", "setting": "[2]", "value": 16.6, "unit": "nM"}, {"measurement": "Ki", "setting": "[3]", "value": 3.54, "unit": "nM"}, {"measurement": "Ki", "setting": "[4]", "value": 947, "unit": "nM"}, {"measurement": "Ki", "setting": "[5]", "value": 0.733, "unit": "nM"}, {"measurement": "Ki", "setting": "[6]", "value": 26, "unit": "nM"}, {"measurement": "Stimulation", "setting": "[7]", "value": 0.4, "unit": "%"}]}
{"compound": "CN1CCC[C@H]1c1cccnc1", "values": [{"measurement": "Stimulation", "setting": "[7]", "value": 100, "unit": "%"}]}
{"compound": "Cc1cccc(-c2cc(C3CC4CCC3N4)cnc2F)c1", "note": "(stereo unspecified)", "values": [{"measurement": "Ki", "setting": "[1]", "value": 1.11, "unit": "nM"}, {"measurement": "Ki", "setting": "[2]", "value": 31.3, "unit": "nM"}, {"measurement": "Ki", "setting": "[3]", "value": 9.27, "unit": "nM"}, {"measurement": "Ki", "setting": "[4]", "value": 2400, "unit": "nM"}, {"measurement": "Ki", "setting": "[5]", "value": 0.898, "unit": "nM"}, {"measurement": "Ki", "setting": "[6]", "value": 36.7, "unit": "nM"}, {"measurement": "Stimulation", "setting": "[7]", "value": 0.1, "unit": "%"}]}
{"compound": "Fc1ncc(C2CC3CCC2N3)cc1-c1ccc(Cl)cc1", "note": "(stereo unspecified)", "values": [{"measurement": "Ki", "setting": "[1]", "value": 0.064, "unit": "nM"}, {"measurement": "Ki", "setting": "[2]", "value": 4.12, "unit": "nM"}, {"measurement": "Ki", "setting": "[3]", "value": 0.339, "unit": "nM"}, {"measurement": "Ki", "setting": "[4]", "value": 256, "unit": "nM"}, {"measurement": "Ki", "setting": "[5]", "value": 0.062, "unit": "nM"}, {"measurement": "Ki", "setting": "[6]", "value": 3.99, "unit": "nM"}, {"measurement": "Stimulation", "setting": "[7]", "value": 3.2, "unit": "%"}]}
{"compound": "Cc1cc(-c2cc(C3CC4CCC3N4)cnc2F)ccc1F", "note": "(stereo unspecified)", "values": [{"measurement": "Ki", "setting": "[1]", "value": 1.54, "unit": "nM"}, {"measurement": "Ki", "setting": "[2]", "value": 60.1, "unit": "nM"}, {"measurement": "Ki", "setting": "[3]", "value": 8.84, "unit": "nM"}, {"measurement": "Ki", "setting": "[4]", "value": 2940, "unit": "nM"}, {"measurement": "Ki", "setting": "[5]", "value": 1.26, "unit": "nM"}, {"measurement": "Ki", "setting": "[6]", "value": 67.6, "unit": "nM"}, {"measurement": "Stimulation", "setting": "[7]", "value": 0.7, "unit": "%"}]}
{"compound": "CN1C2CCC1C(c1cnc(Cl)c(-c3ccccc3)c1)C2", "note": "(stereo unspecified)", "values": [{"measurement": "Ki", "setting": "[1]", "value": 0.053, "unit": "nM"}, {"measurement": "Ki", "setting": "[2]", "value": 0.24, "unit": "nM"}, {"measurement": "Ki", "setting": "[3]", "value": 0.158, "unit": "nM"}, {"measurement": "Ki", "setting": "[4]", "value": 15.4, "unit": "nM"}, {"measurement": "Ki", "setting": "[5]", "value": 0.032, "unit": "nM"}, {"measurement": "Ki", "setting": "[6]", "value": 1.57, "unit": "nM"}, {"measurement": "Stimulation", "setting": "[7]", "value": 3.9, "unit": "%"}]}
{"compound": "Clc1ncc(C2CC3CCC2N3)cc1-c1ccccc1", "note": "(stereo unspecified)", "values": [{"measurement": "Ki", "setting": "[1]", "value": 0.037, "unit": "nM"}, {"measurement": "Ki", "setting": "[2]", "value": 0.47, "unit": "nM"}, {"measurement": "Ki", "setting": "[3]", "value": 0.122, "unit": "nM"}, {"measurement": "Ki", "setting": "[4]", "value": 24, "unit": "nM"}, {"measurement": "Ki", "setting": "[5]", "value": 0.039, "unit": "nM"}, {"measurement": "Ki", "setting": "[6]", "value": 1.15, "unit": "nM"}, {"measurement": "Stimulation", "setting": "[7]", "value": 6.1, "unit": "%"}]}
{"compound": "Clc1ccc(C2CC3CCC2N3)cn1", "note": "(racemic)", "values": [{"measurement": "Stimulation", "setting": "[7]", "value": 112, "unit": "%"}]}
{"compound": "COc1ccc(-c2cc(C3CC4CCC3N4)cnc2Cl)cc1", "note": "(stereo unspecified)", "values": [{"measurement": "Ki", "setting": "[1]", "value": 0.04, "unit": "nM"}, {"measurement": "Ki", "setting": "[2]", "value": 0.862, "unit": "nM"}, {"measurement": "Ki", "setting": "[3]", "value": 0.1, "unit": "nM"}, {"measurement": "Ki", "setting": "[4]", "value": 54.5, "unit": "nM"}, {"measurement": "Ki", "setting": "[5]", "value": 0.034, "unit": "nM"}, {"measurement": "Ki", "setting": "[6]", "value": 1.57, "unit": "nM"}, {"measurement": "Stimulation", "setting": "[7]", "value": 3.1, "unit": "%"}]}
